Rows were chosen to be rich in hits. Some 2.2% of all compounds tested hit in one or more screens of this group.
T cruzi inh: T. cruzi replication inhibition | T. cruzi beta-gal in NIH3T3, luminescence, 90 h | inhibition, % (concentration not given with the values) | 300,000 compounds, 1.4% hits | AID 1885;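 active = mean inhibition across valid replicates above about 55%, limit read from the data; inconclusive = mean below that limit but half or more replicates reach it; inactive = mean below it, under half of replicates reach it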;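 also: signal also drops with host cell toxicity which is not excluded here; 0% = plate median of DMSO wells and 100% = zero luminescence signal; higher percent means less beta-gal luminescence so fewer parasites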
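compound dosing = single 50 nL compound addition per well in DMSO | material = NIH/3T3 host cells with β-galactosidase reporter T. cruzi | input = 5,000 host fibroblasts per well | timing = ≥90 h infection period, 3 h prior cell attachment | read-out basis = percent inhibition of parasite-derived β-gal signal | detection = GalScreen β-gal luminescence, detergent lysis, 60 min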
AI-2 QS modul: modulates the Vibrio harveyi AI-2 quorum sensing system; Vibrio harveyi JMH597 AI-2 luminescence/OD600 ratio, 9 h; stronger effect = lower value; strain lacks LuxN and CqsS sensors; 0 = neutral-control median; activity change, % at 7.5 µM; 300,000 compounds, 0.4% hits; AID 2094; in the data active = activity change below about -75%, passing the limit was not always enough; inconclusive = no clear call, values can overlap the other calls;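 also: luminescence divided by OD600 gain over 9 h not by final OD600 alone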
PolyA inh: yeast polyadenylation inhibition | S. cerevisiae SKY197-pL101 polyadenylation reporter, beta-gal luminescence; efflux-impaired pdr1/pdr3 knockout yeast; score 100 = 6 SD above DMSO | activity score, % at 12 µM | 300,000 compounds, 0.02% hits | AID 1875;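 active = lowest replicate activity score at least 50, where 100 means six control SD above control mean; inconclusive = lowest score under 50 but half or more replicates reach 50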;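 also: yeast exposed to compound for 9 h at 30 °C; higher score means more reporter readthrough which indicates perturbed polyadenylation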
Efflux pump mplx: blocks antifungal efflux pumps in multiplex yeast assay. S. cerevisiae Candida pump triplex, Nile Red efflux. inhibition, % at 10 µM. 330,000 compounds, 0.44% hits. AID 485275;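 active = plate passing quality check with inhibition over a set limit, or well fluorescence over plate mean plus 4 SD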;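 also: Nile Red retained in pooled yeast measured as flow cytometry median fluorescence; 0% = buffer negative control and 100% = Enniatin B positive control; higher means more Nile Red kept so more efflux inhibition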
HDAC3 inh: blocks human histone deacetylase 3; recombinant HDAC3, fluorogenic peptide/trypsin coupled, fluorescence; O15379; 320,000 compounds, 0.15% hits; inhibition, % at 8.3 µM; in the data active = inhibition above about 26%, passing the limit was not always enough; inconclusive = no clear call, values can overlap the other calls
Target sequence (O15379 whole entry, looked up): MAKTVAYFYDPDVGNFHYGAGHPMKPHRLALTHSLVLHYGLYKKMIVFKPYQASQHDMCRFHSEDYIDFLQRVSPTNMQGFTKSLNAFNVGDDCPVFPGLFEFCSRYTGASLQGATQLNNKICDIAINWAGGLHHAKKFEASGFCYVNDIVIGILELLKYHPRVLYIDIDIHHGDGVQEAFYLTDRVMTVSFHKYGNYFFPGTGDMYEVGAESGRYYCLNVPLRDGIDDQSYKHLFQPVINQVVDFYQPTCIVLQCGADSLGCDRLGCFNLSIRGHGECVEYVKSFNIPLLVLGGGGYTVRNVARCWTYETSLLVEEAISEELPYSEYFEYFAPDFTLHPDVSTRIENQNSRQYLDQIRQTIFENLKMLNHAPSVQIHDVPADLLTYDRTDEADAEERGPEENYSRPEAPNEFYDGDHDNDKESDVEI
An asterisk follows results filed as active; ? = inconclusive; nt = no result given.

SMILES | T cruzi inh | AI-2 QS modul | PolyA inh | Efflux pump mplx | HDAC3 inh
Cc1ccc(N=Nc2ccc(O)c3ncccc23)cc1C | 66* | 26 | 6 | 0 | ?
CC(=O)c1ccc(-n2c(CCC(=O)O)ccc2-c2ccc(Br)cc2)cc1 | 1 | 10 | 15 | 0 | 9
CCC(C)NCCOCCOc1ccc(Cl)c2ccccc12 (configuration not stated) | 55* | 18 | -11 | 0 | -4
O=C(O)CCC(=O)N(Cc1cccnc1)Cc1cccc(F)c1 | nt | 2 | 7 | 0 | 5
CCC(C)C(NC(=O)OC(C)(C)C)C(=O)NC(C(=O)NC(C)C(N)=O)C(C)C (configuration not stated) | -5 | 15 | -7 | 0 | -4
Cc1cccc(OCc2nc(-c3ccc(Br)o3)no2)c1 | 9 | -78* | 1 | 0 | 4
Cc1cccc2cc(CN(CCCN(C)C)C(=S)NCCc3ccccc3)c(=O)[nH]c12 | 62* | 7 | 9 | 0 | -2
Cc1ccc(Cl)cc1NC(=S)N(Cc1ccccc1)Cc1cccnc1 | 76* | 16 | 2 | 0 | -4
NC(=O)c1ccc(NC(=O)COC(=O)c2c3c(nc4ccccc24)/C(=C\c2cccs2)CCC3)cc1 | 37 | 40 | 7 | 0 | -23
Cc1ccc(-c2nc3cc(Br)cnc3nc2-c2ccc(C)cc2)cc1 | 58* | 26 | -16 | 0 | 5
COCC1CCN(Cc2nc(-c3cccs3)no2)C1 (configuration not stated) | 4 | 9 | -6 | 0 | 4
COc1ccc(C(=O)NCC(=O)OCC(=O)Nc2cc([N+](=O)[O-])ccc2F)cc1 | -12 | -3 | 10 | 0 | -7
Cc1c(C(=O)N2CC3(CC(c4cccc(NC(=O)[C@H]5CCC(=O)N5)c4)=NO3)C[C@@H]2C(N)=O)cc([N+](=O)[O-])cc1[N+](=O)[O-] (some centres not stated) | -10 | 8 | -13 | 0 | 5
O=C(NCc1ccc(Cl)cc1)C1CCN(S(=O)(=O)c2cccnc2)CC1 | 4 | -79* | -1 | 0 | 7
CC[C@]12c3[nH]c4ccccc4c3CCN1C(=O)C(CC(=O)NCc1cccc(C(F)(F)F)c1)C[C@@H]2C(=O)N1CCN(C(=O)C2CC2)CC1 (some centres not stated) | nt | nt | nt | 0 | 9
O=c1[nH]c2cc3c(cc2cc1CN(Cc1ccccc1)Cc1nnnn1Cc1ccco1)OCCO3 | 15 | 20 | 16 | nt | nt
COc1ccc(-c2cc(C(=O)Nc3cccc(S(=O)(=O)NCc4ccco4)c3)c3ccccc3n2)cc1OC | 60* | 0 | -6 | 0 | -1
OCCC1CN(Cc2nc3c(s2)CCCC3)CCN1Cc1ccsc1 (configuration not stated) | 4 | 18 | 2 | 0 | 2
Cc1ncc(CO)c(/C=N/NC(=S)Nc2ccc(Cl)c(Cl)c2)c1O | 8 | -210* | -16 | 0 | 3
O=C(Nc1ccc(Oc2ccc(NC(=O)c3ccco3)c(NC(=O)c3ccco3)c2)cc1)c1ccco1 | -31 | 13 | -1 | 0 | 7
COc1cccc(C(=O)n2c(SC)nc3cc4c(cc32)OCCO4)c1 | -14 | nt | -26 | 0 | 92*
COc1ccc(Cc2noc(CN3CCCN(C4Cc5ccccc5C4)CC3)n2)cc1OC | 60* | 30 | 6 | 0 | -9
Cc1cc2[nH]c3c(c[n+](C)c4ccccc34)c2cc1C | 59* | 7 | 32 | 0 | 2
Cc1cc(C)cc(NS(=O)(=O)c2ccc(NC(=O)c3ccccc3C(=O)O)cc2)c1 | -6 | 32 | 6 | 0 | 0
O=C(Nc1ccccc1)c1nnsc1S(=O)c1ccc(Cl)cc1 (configuration not stated) | 15 | -43 | -44 | 0 | 6
SMILES | T cruzi inh | AI-2 QS modul | PolyA inh | Efflux pump mplx | HDAC3 inh
CCn1c2ccccc2c2cc(NC(=O)Cc3ccc(S(=O)(=O)N4CCOCC4)s3)ccc21 | 69* | 2 | 4 | 0 | 13
C=CCC[C@H](Cc1ccc(F)cc1)C(=O)OC[C@@H](Cc1c[nH]c2ccccc12)NC(=O)[C@@H](CC=C)CC(=O)N(CCO)Cc1ccccc1 | nt | nt | nt | 0 | 40*
O=C(CN(C(=O)CCC(=O)Nc1nccs1)c1cccc(F)c1)NCCc1ccccc1 | 5 | 16 | 5 | 0 | -3
OCCc1ccc(O)c(-n2nc3ccccc3n2)c1 | -8 | 0 | 14 | 0 | 5
Fc1cccc(Cc2noc(CN3CCC(c4ccncc4)CC3)n2)c1 | 66* | 9 | -12 | 0 | -7
CCN1/C(=C/C=C/c2sc3ccccc3[n+]2CC)Sc2ccccc21 | 49 | -29 | 93* | 0 | -1
COc1cc2c(cc1NC(=O)Nc1ccc(F)cc1)oc1ccccc12 | 60* | 34 | 1 | 0 | 4
Cc1ccc(OCC(=O)NNC(=O)C(=O)NC(C)(C)C)cc1 | 23 | 30 | 2 | 0 | -8
CCOc1cc(-c2sc(Nc3ccccc3)n[n+]2C)ccc1OC | -12 | 8 | -13 | 0 | -2
N=C(N)c1ccc(/C=C/c2ccc(C(=N)N)cc2O)cc1 | 0 | nt | -20 | 0 | 50*
Cc1ccc2nc(N(CCCN(C)C)C(=O)c3ccc(S(=O)(=O)N4CCOCC4)cc3)sc2c1 | 60* | 5 | 7 | -1 | 8
O=[N+]([O-])c1ccccc1S(=O)(=O)N/C(=N/S(=O)(=O)c1ccccc1)c1ccccc1 | nt | nt | nt | 0 | 0
CCn1c(=O)c2ccccc2n(Cc2cccc([N+](=O)[O-])c2)c1=O | -4 | 10 | -1 | 0 | -1
O=C(OCc1cccc(F)c1)c1cc2ccccc2cc1O | -1 | -12 | -10 | 0 | 1
CCOC(=O)c1cccc(NC(=O)Cn2cc3c(n2)CCC(C)C3)c1 (configuration not stated) | -7 | -77* | 1 | 1 | 2
COc1ccc(C(=O)C2CCCN(Cc3cccn3-c3ccc(Cl)cn3)C2)c(OC)c1 (configuration not stated) | 79* | 3 | 24 | 0 | -2
O=C(CN1CCCCCC1)Nc1ccccc1C(=O)Nc1ccccc1 | 16 | 13 | 1 | 0 | -1
CCOC(=O)c1sc(NC(=O)CN2C(=O)NC3(CC(C)CC(C)(C)C3)C2=O)cc1C (configuration not stated) | 59* | -10 | 10 | 0 | nt
COc1ccc(CNc2ccc(C)c(C)c2)cc1 | 2 | -12 | 4 | 0 | 2
COCCn1c(SCc2ccc(OC)c(F)c2)nc2ccccc2c1=O | 75* | -4 | 13 | 0 | 5
CC(C)(C)NC(=O)C(c1ccc(O)cc1)N(C(=O)CCC(=O)Nc1nccs1)c1ccc(F)cc1 (configuration not stated) | -6 | 13 | -2 | 0 | 4
CN(C)CCCNc1c2c(nc3cc(-c4cccc(F)c4)nn13)CCC2 | 68* | 12 | 9 | 0 | -5
CCOC(=O)C1(CCc2ccccc2)CCN(Cc2cnc(N(C)C)s2)CC1 | 44 | 29 | -1 | 0 | 7
Cc1cccc(Nc2nnc(-c3ccc(N4CCOCC4)c([N+](=O)[O-])c3)c3ccccc23)c1 | 52 | 29 | 0 | 0 | 10
COc1ccc(Cl)c2sc(N(CCN(C)C)C(=O)CCS(=O)(=O)c3ccc(C)cc3)nc12 | -4 | 15 | 16 | 0 | 7
Cc1cccc(CSc2nnc(-c3ccco3)n2C)c1 | 2 | -21 | 0 | 0 | -7
COc1ccc(CC(=O)Nc2ccc(S(=O)(=O)Nc3cc(C)on3)cc2)cc1 | -4 | -92* | -11 | 0 | nt
CC(C)CC(COCc1ccc(C(F)(F)F)cc1)N1CCN(C(=O)c2ccc(C(F)(F)F)cc2)CCC1=O (configuration not stated) | 30 | 12 | 3 | 0 | 39*

Source: PubChem BioAssay (several laboratories)
